Source: ChEMBL document CHEMBL4706691, “Bicyclic Diazepinones as Dual Ligands of the α2δ-1 Subunit of Voltage-Gated Calcium Channels and the Norepinephrine Transporter” (J Med Chem, 2021)

Legend:
[1] = target: T1, Sodium-dependent noradrenaline transporter (Homo sapiens, UniProt P23975); test: Displacement of [3H]-nisoxetine from human NET expressed in HEK293 cell membranes incubated for 60 mins by scintillation counting method
[2] = target: T1, Sodium-dependent noradrenaline transporter; test: Inhibition of human NET expressed in HEK293 cells assessed as reduction in ASP+ uptake incubated for 20 mins before ASP+ addition and measured after 90 mins by scintillation counting method
[3] = target: Voltage-dependent calcium channel subunit alpha-2/delta-1 (Homo sapiens, UniProt P54289); test: Displacement of [3H]-gabapentin from human Cav alpha2delta1 expressed in CHO-K1 cell membranes incubated for 60 mins by scintillation counting method; set-up: species or system Cell membrane
Procedure, shortened: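 Nonspecific binding defined with 10 μM pregabalin. Test compounds at five concentrations in duplicate, giving Ki. Bound radioactivity collected by filtration on PEI-soaked GF/C, washed with cold 50 mM Tris-HCl, then scintillation counted.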

[4] = target: Voltage-dependent calcium channel subunit alpha-2/delta-2 (Homo sapiens, UniProt Q9NY47); test: Displacement of [3H]-gabapentin from human Cav alpha2delta2 expressed in HEK293 cell membranes incubated for 60 mins by scintillation counting method
[5] = target: CYP2D6 (Homo sapiens, UniProt P10635); test: Inhibition of human CYP2D6 at 1 uM relative to control; type: ADME
[6] = target: CYP3A4 (Homo sapiens, UniProt P08684); test: Inhibition of human CYP3A4 at 1 uM relative to control; type: ADME
[7] = target: T2, CYP1A2 (Homo sapiens, UniProt P05177); test: Inhibition of human CYP1A2 at 1 uM relative to control; type: ADME
T2 sequence (P05177 whole entry): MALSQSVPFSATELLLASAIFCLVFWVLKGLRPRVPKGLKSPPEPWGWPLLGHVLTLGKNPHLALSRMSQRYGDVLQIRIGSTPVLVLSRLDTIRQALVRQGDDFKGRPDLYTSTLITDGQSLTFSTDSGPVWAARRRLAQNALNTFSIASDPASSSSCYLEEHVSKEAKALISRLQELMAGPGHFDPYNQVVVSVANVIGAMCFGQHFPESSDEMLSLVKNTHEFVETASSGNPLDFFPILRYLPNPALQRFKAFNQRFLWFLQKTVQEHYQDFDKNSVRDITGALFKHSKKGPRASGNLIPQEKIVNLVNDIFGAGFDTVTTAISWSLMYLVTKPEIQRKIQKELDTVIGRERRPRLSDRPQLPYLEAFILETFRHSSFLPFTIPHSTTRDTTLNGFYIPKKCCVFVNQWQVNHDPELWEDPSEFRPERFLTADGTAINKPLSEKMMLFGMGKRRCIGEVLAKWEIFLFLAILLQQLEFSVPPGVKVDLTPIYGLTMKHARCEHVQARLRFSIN

[8] = target: CYP2C19 (Homo sapiens, UniProt P33261); test: Inhibition of human CYP2C19 at 1 uM relative to control; type: ADME
[9] = target: Voltage-gated inwardly rectifying potassium channel KCNH2 (Homo sapiens, UniProt Q12809); test: Inhibition of human ERG
[10] = target: CYP2C9 (Homo sapiens, UniProt P11712); test: Inhibition of human CYP2C9 at 1 uM relative to control; type: ADME
[11] = Intrinsic clearance in human liver microsomes
[12] = Intrinsic clearance in rat liver microsomes

CYP3A4, sequence (P08684 whole entry): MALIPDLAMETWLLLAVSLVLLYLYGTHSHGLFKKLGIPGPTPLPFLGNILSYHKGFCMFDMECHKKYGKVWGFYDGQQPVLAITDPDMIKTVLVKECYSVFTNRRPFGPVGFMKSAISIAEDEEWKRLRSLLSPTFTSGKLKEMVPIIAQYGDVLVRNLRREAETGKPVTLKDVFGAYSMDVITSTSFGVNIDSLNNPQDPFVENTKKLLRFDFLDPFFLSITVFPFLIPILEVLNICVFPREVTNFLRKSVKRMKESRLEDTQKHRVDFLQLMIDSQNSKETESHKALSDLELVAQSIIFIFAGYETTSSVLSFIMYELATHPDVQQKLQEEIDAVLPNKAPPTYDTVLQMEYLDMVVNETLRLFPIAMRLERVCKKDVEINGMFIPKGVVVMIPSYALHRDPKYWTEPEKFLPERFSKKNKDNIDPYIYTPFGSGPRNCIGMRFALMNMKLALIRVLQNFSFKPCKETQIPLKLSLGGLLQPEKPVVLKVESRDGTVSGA
Voltage-dependent calcium channel subunit alpha-2/delta-2, sequence (Q9NY47 19-1001 limits assumed): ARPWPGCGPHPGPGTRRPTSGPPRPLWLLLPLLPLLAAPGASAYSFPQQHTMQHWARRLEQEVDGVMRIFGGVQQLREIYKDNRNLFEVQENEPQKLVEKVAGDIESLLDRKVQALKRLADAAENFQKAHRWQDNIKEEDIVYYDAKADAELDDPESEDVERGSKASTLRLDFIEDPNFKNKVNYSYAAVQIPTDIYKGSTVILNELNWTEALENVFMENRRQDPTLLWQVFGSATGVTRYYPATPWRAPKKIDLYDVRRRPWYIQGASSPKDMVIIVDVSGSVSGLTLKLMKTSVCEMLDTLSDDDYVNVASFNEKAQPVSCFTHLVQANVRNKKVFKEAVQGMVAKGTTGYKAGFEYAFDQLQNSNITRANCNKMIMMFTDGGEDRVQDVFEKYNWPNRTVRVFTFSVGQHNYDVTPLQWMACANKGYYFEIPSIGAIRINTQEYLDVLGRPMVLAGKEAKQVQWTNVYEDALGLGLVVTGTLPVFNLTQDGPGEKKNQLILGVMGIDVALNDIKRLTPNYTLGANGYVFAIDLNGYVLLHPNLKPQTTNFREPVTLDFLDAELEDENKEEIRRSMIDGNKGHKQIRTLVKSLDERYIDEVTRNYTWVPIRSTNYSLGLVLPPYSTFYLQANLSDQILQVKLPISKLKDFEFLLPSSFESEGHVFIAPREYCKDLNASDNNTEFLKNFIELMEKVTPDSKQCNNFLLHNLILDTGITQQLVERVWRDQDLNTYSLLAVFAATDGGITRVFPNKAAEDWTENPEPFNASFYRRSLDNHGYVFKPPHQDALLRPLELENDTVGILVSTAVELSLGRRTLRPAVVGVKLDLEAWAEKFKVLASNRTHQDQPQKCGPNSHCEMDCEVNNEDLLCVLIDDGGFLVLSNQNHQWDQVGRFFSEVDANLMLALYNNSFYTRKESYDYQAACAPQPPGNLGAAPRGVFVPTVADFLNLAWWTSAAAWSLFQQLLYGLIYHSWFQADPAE
Voltage-dependent calcium channel subunit alpha-2/delta-2, sequence (Q9NY47 1002-1150 limits assumed): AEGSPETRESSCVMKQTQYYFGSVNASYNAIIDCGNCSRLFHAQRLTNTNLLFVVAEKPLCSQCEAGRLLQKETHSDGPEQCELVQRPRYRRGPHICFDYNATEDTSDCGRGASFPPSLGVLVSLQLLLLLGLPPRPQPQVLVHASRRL
CYP2D6, sequence (P10635 whole entry): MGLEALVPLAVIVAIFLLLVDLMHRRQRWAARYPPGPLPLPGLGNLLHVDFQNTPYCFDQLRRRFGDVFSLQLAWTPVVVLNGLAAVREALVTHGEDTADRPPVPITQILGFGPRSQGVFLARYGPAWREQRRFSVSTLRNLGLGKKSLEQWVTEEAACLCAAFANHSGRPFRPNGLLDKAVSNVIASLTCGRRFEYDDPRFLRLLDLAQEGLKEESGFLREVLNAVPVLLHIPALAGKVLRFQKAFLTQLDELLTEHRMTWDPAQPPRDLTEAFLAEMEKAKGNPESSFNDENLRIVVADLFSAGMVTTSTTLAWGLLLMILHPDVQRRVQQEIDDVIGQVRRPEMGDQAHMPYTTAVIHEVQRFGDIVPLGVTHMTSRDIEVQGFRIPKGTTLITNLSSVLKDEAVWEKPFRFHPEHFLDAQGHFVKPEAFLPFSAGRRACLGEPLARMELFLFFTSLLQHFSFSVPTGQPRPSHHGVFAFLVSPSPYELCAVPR
Voltage-gated inwardly rectifying potassium channel KCNH2, sequence (Q12809 whole entry): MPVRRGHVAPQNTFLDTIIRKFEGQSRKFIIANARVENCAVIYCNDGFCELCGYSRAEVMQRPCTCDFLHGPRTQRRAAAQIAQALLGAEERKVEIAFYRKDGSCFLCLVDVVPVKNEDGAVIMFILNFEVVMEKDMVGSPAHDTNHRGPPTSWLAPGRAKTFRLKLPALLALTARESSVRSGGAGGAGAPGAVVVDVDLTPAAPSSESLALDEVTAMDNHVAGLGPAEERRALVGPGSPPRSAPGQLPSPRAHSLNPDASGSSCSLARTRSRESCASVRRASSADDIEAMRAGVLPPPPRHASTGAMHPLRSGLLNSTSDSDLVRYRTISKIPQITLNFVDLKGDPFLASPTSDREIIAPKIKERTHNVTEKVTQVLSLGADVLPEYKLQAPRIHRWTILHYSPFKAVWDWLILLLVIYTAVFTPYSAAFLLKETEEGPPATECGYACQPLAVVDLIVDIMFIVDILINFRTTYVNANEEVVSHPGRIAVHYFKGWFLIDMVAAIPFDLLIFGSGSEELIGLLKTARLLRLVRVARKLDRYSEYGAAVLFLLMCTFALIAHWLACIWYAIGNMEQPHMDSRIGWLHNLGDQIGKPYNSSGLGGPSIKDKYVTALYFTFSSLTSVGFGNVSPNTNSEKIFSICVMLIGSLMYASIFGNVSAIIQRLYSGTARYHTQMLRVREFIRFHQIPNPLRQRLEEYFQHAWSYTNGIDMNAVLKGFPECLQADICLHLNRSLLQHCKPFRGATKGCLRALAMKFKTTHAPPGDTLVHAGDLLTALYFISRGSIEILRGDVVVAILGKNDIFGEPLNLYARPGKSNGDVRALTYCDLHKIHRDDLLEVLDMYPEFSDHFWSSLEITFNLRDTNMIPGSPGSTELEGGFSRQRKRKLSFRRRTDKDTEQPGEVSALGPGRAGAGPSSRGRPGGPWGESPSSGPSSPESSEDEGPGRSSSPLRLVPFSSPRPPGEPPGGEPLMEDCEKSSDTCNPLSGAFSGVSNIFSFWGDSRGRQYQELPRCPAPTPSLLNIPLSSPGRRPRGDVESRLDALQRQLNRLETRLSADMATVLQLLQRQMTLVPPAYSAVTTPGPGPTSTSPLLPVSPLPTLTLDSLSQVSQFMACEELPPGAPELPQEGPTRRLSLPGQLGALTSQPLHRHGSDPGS
CYP2C9, sequence (P11712 whole entry): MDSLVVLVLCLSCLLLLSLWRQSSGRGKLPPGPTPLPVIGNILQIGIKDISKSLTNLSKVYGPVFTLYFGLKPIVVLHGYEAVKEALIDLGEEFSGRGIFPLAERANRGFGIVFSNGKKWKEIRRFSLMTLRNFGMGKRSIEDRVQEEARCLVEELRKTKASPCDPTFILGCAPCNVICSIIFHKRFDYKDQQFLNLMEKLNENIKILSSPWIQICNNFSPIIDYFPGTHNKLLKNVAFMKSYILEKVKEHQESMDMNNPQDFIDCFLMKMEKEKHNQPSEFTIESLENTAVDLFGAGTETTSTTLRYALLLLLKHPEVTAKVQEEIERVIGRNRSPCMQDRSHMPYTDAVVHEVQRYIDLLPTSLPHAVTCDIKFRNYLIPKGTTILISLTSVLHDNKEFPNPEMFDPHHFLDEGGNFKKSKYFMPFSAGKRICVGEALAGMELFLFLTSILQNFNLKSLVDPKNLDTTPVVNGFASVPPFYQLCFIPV
Voltage-dependent calcium channel subunit alpha-2/delta-1, sequence (P54289 25-956 limits assumed): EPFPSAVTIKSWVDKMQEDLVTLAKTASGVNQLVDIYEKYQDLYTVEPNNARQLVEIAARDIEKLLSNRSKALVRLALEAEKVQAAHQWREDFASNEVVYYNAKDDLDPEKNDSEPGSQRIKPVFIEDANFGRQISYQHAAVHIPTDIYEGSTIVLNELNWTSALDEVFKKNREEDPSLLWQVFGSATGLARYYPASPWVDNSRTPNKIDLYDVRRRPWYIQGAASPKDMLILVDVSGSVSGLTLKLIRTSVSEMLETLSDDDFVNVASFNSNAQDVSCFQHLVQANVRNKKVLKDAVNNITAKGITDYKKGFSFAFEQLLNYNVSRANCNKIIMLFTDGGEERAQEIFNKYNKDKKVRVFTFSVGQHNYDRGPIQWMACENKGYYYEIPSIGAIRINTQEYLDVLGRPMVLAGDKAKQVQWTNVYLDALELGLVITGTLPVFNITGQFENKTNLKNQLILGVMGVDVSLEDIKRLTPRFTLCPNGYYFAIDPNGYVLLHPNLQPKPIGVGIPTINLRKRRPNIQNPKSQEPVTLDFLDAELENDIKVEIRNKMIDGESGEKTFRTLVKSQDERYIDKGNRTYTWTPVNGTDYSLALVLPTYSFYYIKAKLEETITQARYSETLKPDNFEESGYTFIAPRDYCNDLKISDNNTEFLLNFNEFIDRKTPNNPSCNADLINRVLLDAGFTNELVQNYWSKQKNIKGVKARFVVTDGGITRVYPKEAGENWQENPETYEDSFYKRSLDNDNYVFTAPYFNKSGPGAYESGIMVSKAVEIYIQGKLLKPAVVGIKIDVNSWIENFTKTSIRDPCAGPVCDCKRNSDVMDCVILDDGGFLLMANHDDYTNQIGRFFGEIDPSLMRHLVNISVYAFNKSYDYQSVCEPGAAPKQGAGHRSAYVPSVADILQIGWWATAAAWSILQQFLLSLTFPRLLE
Voltage-dependent calcium channel subunit alpha-2/delta-1, sequence (P54289 957-1103 limits assumed): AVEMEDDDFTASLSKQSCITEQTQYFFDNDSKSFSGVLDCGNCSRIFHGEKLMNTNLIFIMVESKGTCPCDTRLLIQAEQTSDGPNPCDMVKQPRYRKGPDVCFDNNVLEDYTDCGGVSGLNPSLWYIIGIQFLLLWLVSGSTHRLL

## CCNc1ncc2c(n1)N1CCC[C@H]1CN(c1cccc(-c3noc(C)n3)c1)C2=O
[1]
  Ki: > 10 µM
[2]
  IC50: > 10 µM
[3]
  Ki: 11 nM
[4]
  Ki: 2150 nM

## CNc1ncc2c(n1)N(C)CCN(c1cccc(-c3nnc(C)o3)c1)C2=O
[1]
  Ki: > 10 µM
[2]
  IC50: > 10 µM
[3]
  Ki: 244 nM
[4]
  Ki: > 10000 nM

## CNCC[C@H](Oc1cccc(N2CCN(C)c3nc(N)ncc3C2=O)c1)c1cccs1
[5]
  inhibition at 1 µM: < 50%
[6]
  inhibition at 1 µM: < 50%
[7]
  inhibition at 1 µM: < 50%
[8]
  inhibition at 1 µM: < 50%
[9]
  IC50: > 10 µM
[10]
  inhibition at 1 µM: < 50%

## CNCC[C@@H](Oc1cccc(N2CCN(C)CCC2=O)c1)c1cccs1
[3]
  Ki: 606 nM

## CNCCC(Oc1cccc(N2CCN(C)c3cccnc3C2=O)c1)c1cccs1 (stereo not drawn)
[3]
  Ki: 1250 nM

## CNCCC(Oc1cccc(N2CCN(C)c3cnccc3C2=O)c1)c1cccs1 (stereo not drawn)
[3]
  Ki: 208 nM

## CCNc1ncc2c(n1)N(C)CCN(c1ccccc1OC(CCNC)c1ccccc1)C2=O (stereo not drawn)
[1]
  Ki: > 10 µM
[2]
  IC50: > 10 µM
[3]
  Ki: 3490 nM

## CCNc1ncc2c(n1)N1CCC[C@@H]1CN(c1cccc(OC(CCNC)c3ccccc3)c1)C2=O (stereo partly drawn)
[3]
  Ki: 187 nM

## CNCC[C@H](Oc1cccc(N2CCN(C)CCC2=O)c1)c1cccs1
[3]
  Ki: 2800 nM

## CCN(C)c1ncc2c(n1)N(C)CCN(c1cccc(-c3nnc(C)o3)c1)C2=O
[1]
  Ki: > 10 µM
[2]
  IC50: > 10 µM
[3]
  Ki: > 10000 nM

## CCNc1ncc2c(n1)N1CCC[C@H]1CN(c1cccc(OC(CCNC)c3ccccc3)c1)C2=O (stereo partly drawn)
[3]
  Ki: 336 nM

## CCNc1ncc2c(n1)N(C)CCN(c1cccc(-c3nnc(C)o3)c1)C2=O
[5]
  inhibition at 1 µM: < 50%
[1]
  Ki: > 10 µM
[11]
  microsomal CLint: < 5 µL/min/mg
[12]
  microsomal CLint: < 5 µL/min/mg
[2]
  IC50: > 10 µM
[3]
  Ki: 81 nM
[6]
  inhibition at 1 µM: < 50%
[7]
  inhibition at 1 µM: < 50%
[8]
  inhibition at 1 µM: < 50%
[9]
  IC50: > 10 µM
[10]
  inhibition at 1 µM: < 50%
[4]
  Ki: 2970 nM

## CNCCC(Oc1cccc(N2CCN(C)c3ccccc3C2=O)c1)c1cccs1 (stereo not drawn)
[3]
  Ki: 833 nM

## CCNc1ncc(C(=O)N(C)c2cccc(OC(CCNC)c3ccccc3)c2)cn1 (stereo not drawn)
[1]
  Ki: > 10 µM
[2]
  IC50: > 10 µM
[3]
  Ki: > 10000 nM

## CSc1ncc2c(n1)N(C)CCN(c1cccc(-c3nnc(C)o3)c1)C2=O
[1]
  Ki: > 10 µM
[2]
  IC50: > 10 µM
[3]
  Ki: > 10000 nM
[4]
  Ki: > 10000 nM

## CCNc1ncc2c(n1)N(CC)CCN(c1cccc(-c3nnc(C)o3)c1)C2=O
[1]
  Ki: > 10 µM
[2]
  IC50: > 10 µM
[3]
  Ki: 178 nM

## COCCNc1ncc2c(n1)N(C)CCN(c1cccc(-c3nnc(C)o3)c1)C2=O
[1]
  Ki: > 10 µM
[2]
  IC50: > 10 µM
[3]
  Ki: > 10000 nM

## CNCC[C@H](Oc1cccc(N2CCN(C)c3ncccc3C2=O)c1)c1cccs1
[5]
  inhibition at 1 µM: < 50%
[6]
  inhibition at 1 µM: < 50%
[7]
  inhibition at 1 µM: < 50%
[8]
  inhibition at 1 µM: < 50%
[9]
  IC50: > 10 µM
[10]
  inhibition at 1 µM: < 50%

## CCNc1ncc2c(n1)N(C)CCN(c1cccc(-c3nnc(C)o3)c1)C2
[1]
  Ki: > 10 µM
[2]
  IC50: > 10 µM
[3]
  Ki: 1030 nM

## CCNc1ncc2c(n1)N(C)CCN(c1ccccc1COC(CCNC)c1ccccc1)C2=O (stereo not drawn)
[1]
  Ki: > 10 µM
[2]
  IC50: > 10 µM
[3]
  Ki: > 10000 nM

## CC(C)C[C@H](CN)CC(=O)O [PREGABALIN]
[1]
  Ki: > 10 µM
[2]
  IC50: > 10 µM
[3]
  Ki: 19 nM
[4]
  Ki: 99 nM
